Reference: ChEMBL document CHEMBL1137290, “Design, synthesis, and biological evaluation of a new class of small molecule peptide mimetics targeting the melanocortin receptors” (Bioorg Med Chem Lett, 2006)

What was measured:
Melanocortin receptor 3 [1] = target: T1, Melanocortin receptor 3 (Homo sapiens, UniProt P41968); assay: Activity at human MC3R expressed in HEK293 cells assessed by measuring intracellular cAMP accumulation; format: functional, cell-based
Procedure, shortened: (§1)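 Whole HEK293 cells expressing the human melanocortin receptor were incubated with ligand, and the cAMP they produced was measured as the read-out of adenylate cyclase activation.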

Melanocortin receptor 5 [2] = target: T2, Melanocortin receptor 5 (Homo sapiens, UniProt P33032); assay: Displacement of [125I]NDP-alpha-MSH from human MC5R expressed in HEK293 cells; format: cell-based
T2 sequence (P33032 whole entry): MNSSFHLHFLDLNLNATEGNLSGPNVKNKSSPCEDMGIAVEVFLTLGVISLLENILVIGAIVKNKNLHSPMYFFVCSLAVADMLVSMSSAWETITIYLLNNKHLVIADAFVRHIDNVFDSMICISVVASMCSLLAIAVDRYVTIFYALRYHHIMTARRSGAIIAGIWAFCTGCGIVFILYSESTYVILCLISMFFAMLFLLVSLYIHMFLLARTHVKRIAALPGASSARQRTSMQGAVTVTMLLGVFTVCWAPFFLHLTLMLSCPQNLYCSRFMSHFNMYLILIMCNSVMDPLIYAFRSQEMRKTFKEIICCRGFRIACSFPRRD

Melanocortin receptor 4 [3] = target: T3, Melanocortin receptor 4 (Homo sapiens, UniProt P32245); assay: Displacement of [125I]NDP-alpha-MSH from human MC4R expressed in HEK293 cells; format: cell-based
T3 sequence (P32245 whole entry): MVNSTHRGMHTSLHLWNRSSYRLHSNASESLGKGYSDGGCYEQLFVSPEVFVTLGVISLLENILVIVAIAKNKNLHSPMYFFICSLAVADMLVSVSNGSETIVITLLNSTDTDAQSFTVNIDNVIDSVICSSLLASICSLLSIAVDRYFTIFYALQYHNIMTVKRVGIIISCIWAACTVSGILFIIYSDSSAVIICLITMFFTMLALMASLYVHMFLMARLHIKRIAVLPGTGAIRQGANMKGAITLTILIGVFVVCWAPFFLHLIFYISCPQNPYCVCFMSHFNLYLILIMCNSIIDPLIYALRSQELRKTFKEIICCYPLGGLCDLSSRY

Melanocortin receptor 5 [4] = target: T2, Melanocortin receptor 5; assay: Activity at human MC5R expressed in HEK293 cells assessed as activation of adenylate cyclase; format: functional, cell-based; design: concentration or dose not given beside the values; procedure, shortened: as §1
Melanocortin receptor 3 [5] = target: T1, Melanocortin receptor 3; assay: Displacement of [125I]NDP-alpha-MSH from human MC3R expressed in HEK293 cells; format: cell-based
Melanocortin receptor 4 [6] = target: T3, Melanocortin receptor 4; assay: Activity at human MC4R expressed in HEK293 cells assessed by measuring intracellular cAMP accumulation; format: functional, cell-based; procedure, shortened: as §1
Melanocortin receptor 3 [7] = target: T1, Melanocortin receptor 3; assay: Activity at human MC3R expressed in HEK293 cells assessed as activation of adenylate cyclase; format: functional, cell-based; design: concentration or dose not given beside the values; procedure, shortened: as §1
Melanocortin receptor 5 [8] = target: T2, Melanocortin receptor 5; assay: Activity at human MC5R expressed in HEK293 cells assessed by measuring intracellular cAMP accumulation; format: functional, cell-based; procedure, shortened: as §1
[9] = target: T4, Melanocyte-stimulating hormone receptor (Homo sapiens, UniProt Q01726); assay: Activity at human MC1R expressed in HEK293 cells assessed as activation of adenylate cyclase; format: functional, cell-based; design: concentration or dose not given beside the values
Procedure, shortened: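 Whole HEK293 cells expressing the human melanocortin receptor were incubated with ligand, and the cAMP they produced was measured as the read-out of adenylate cyclase activation. EC50 is the concentration giving 50% of maximal intracellular cAMP accumulation.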
Target sequence in this assay (Q01726 whole entry, looked up): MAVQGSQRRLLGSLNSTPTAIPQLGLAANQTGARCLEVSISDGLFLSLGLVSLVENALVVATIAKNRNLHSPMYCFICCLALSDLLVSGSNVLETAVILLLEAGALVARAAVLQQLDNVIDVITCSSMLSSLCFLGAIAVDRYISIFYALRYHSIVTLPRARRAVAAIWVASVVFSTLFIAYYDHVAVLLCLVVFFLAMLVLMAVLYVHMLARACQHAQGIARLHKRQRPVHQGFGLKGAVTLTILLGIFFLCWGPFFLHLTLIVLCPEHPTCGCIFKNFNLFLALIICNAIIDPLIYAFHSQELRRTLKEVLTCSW

Melanocortin receptor 4 [10] = target: T3, Melanocortin receptor 4; assay: Activity at human MC4R expressed in HEK293 cells assessed as activation of adenylate cyclase; format: functional, cell-based; design: concentration or dose not given beside the values; procedure, shortened: as §1
[11] = target: T4, Melanocyte-stimulating hormone receptor; assay: Displacement of [125I]NDP-alpha-MSH from human MC1R expressed in HEK293 cells; format: cell-based
Target sequence in this assay (Q01726 whole entry): as the sequence (Q01726 whole entry, looked up) above

[12] = target: T4, Melanocyte-stimulating hormone receptor; assay: Activity at human MC1R expressed in HEK293 cells assessed by measuring intracellular cAMP accumulation; format: functional, cell-based; procedure, shortened: as §1
Target sequence in this assay (Q01726 whole entry): as the sequence (Q01726 whole entry, looked up) above

[13] = target: T4, Melanocyte-stimulating hormone receptor; assay: Displacement of [125I]NDP-alpha-MSH from human MC1R expressed in HEK293 cells relative to MT-II; format: cell-based
Target sequence in this assay (Q01726 whole entry, looked up): as above

Melanocortin receptor 5 [14] = target: T2, Melanocortin receptor 5; assay: Displacement of [125I]NDP-alpha-MSH from human MC5R expressed in HEK293 cells relative to MT-II; format: cell-based
Procedure, shortened: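 Binding efficiency was measured on whole HEK293 cells expressing hMC5R, by competition with 125I-NDP-α-MSH. It is the maximum radioligand displacement by the test compound divided by the maximum displacement caused by excess MT-II.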

T1 sequence (P41968 whole entry): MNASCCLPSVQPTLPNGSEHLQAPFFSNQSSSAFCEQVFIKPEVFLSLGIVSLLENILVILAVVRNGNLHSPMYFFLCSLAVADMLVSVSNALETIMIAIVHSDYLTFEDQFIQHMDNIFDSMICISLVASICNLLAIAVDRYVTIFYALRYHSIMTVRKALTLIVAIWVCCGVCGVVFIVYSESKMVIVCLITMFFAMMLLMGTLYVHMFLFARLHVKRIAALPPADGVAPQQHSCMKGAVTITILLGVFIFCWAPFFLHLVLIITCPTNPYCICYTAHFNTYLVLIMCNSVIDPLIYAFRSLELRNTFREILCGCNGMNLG

Row | SMILES | EC50 (Melanocortin receptor 3 [1]) [µM] | IC50 (Melanocortin receptor 5 [2]) [µM] | IC50 (Melanocortin receptor 4 [3]) [µM] | Activity (Melanocortin receptor 5 [4]) [%] | IC50 (Melanocortin receptor 3 [5]) [µM] | EC50 (Melanocortin receptor 4 [6]) [µM] | Activity (Melanocortin receptor 3 [7]) [%] | EC50 (Melanocortin receptor 5 [8]) [µM] | Activity [9] [%] | Activity (Melanocortin receptor 4 [10]) [%] | IC50 [11] [µM] | EC50 [12] [µM] | Activity [13] [%] | Activity (Melanocortin receptor 5 [14]) [%]
1 | O=C(CCc1c[nH]c2ccccc12)N1C[C@@H]2CCCN2C[C@H]1Cc1ccccc1 | > 10 | > 10 | > 10 | 0 | 0.0012 | > 10 | 0 | > 10 | 0 | 0 | 0.004 | > 10 | 50 | 
2 | O=C(CCc1c[nH]c2ccccc12)N1C[C@@H]2CCCN2C[C@@H]1Cc1ccccc1 | > 10 | 0.0008 | > 10 | 0 | > 10 | > 10 | 0 | > 10 | 0 | 0 | > 10 | > 10 |  | 50
3 | O=C(Cc1ccccc1)N1C[C@@H]2CCCN2C[C@H]1Cc1ccccc1 | > 10 | > 10 | 0.0012 | 0 | 0.005 | > 10 | 0 | > 10 | 0 | 0 | 0.0013 | > 10 | 90 | 
4 | O=C(CCC(=O)N1C[C@@H]2CCCN2C[C@@H]1Cc1ccccc1)NCCc1c[nH]c2ccccc12 | > 10 | 0.0005 | > 10 | 0 | > 10 | > 10 | 0 | > 10 | 0 | 0 | > 10 | > 10 |  | 50
5 | N=C(N)NCCC[C@H](NC(=O)CCc1c[nH]c2ccccc12)C(=O)N1C[C@@H]2CCCN2C[C@@H]1Cc1ccccc1 |  |  |  | 0 |  |  | 0 |  | 20 | 0 |  |  |  | 60
6 | O=C(CCc1c[nH]c2ccccc12)NCCCCCC(=O)N1C[C@@H]2CCCN2C[C@@H]1Cc1ccccc1 | > 10 | 0.0004 | > 10 | 0 | > 10 | > 10 | 0 | > 10 | 0 | 0 | > 10 | > 10 |  | 65
7 | O=C(Cc1ccccc1)N1C[C@@H]2CCCN2C[C@@H]1Cc1ccccc1 | > 10 | > 10 | > 10 | 0 | 0.35 | 0.0027 | 0 | > 10 | 0 | 30 | 0.0022 | > 10 | 80 | 
8 | NC(N)=NCCC[C@H](NC(=O)CCc1c[nH]c2ccccc12)C(=O)N1C[C@@H]2CCCN2C[C@@H]1Cc1ccccc1 | > 10 | 0.0001 | > 10 |  | > 10 | > 10 |  | > 10 |  |  | > 10 | > 10 |  | 
9 | O=C(CCC(=O)N1C[C@@H]2CCCN2C[C@H]1Cc1ccccc1)NCCc1c[nH]c2ccccc12 | > 10 | 0.0001 | > 10 | 0 | > 10 | > 10 | 0 | > 10 | 0 | 0 | > 10 | > 10 |  | 60
